Laboratory results taken from ChEMBL document CHEMBL1134599, “Design and synthesis of [(2,3-dichlorophenyl)piperazin-1-yl]alkylfluorenylcarboxamides as novel ligands selective for the dopamine D3 receptor subtype” (J Med Chem, 2001).

Assays:
D(3) dopamine receptor = D(3) dopamine receptor (Homo sapiens, UniProt P35462); test: Binding affinity at dopamine receptor D3
D(2) dopamine receptor = D(2) dopamine receptor (Homo sapiens, UniProt P14416); test: Binding affinity at human dopamine receptor D2
In short: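 Membranes from CHO cells expressing cloned D2 receptor (labelled primate in methods). Compounds tested at 0.1 nM–10 µM in duplicate with 0.1 nM [3H]YM-09151-2 and 40 µg membrane protein. Buffer was 50 mM Tris pH 7.4 with 120 mM NaCl, bacitracin and aprotinin. Incubated 2 h at room temperature, then filtered on PEI-treated GF/C. Nonspecific binding defined with 10 µM spiperone. IC50 converted to Ki by Cheng-Prusoff. 2–3 independent experiments.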

D(4) dopamine receptor = target: T1, D(4) dopamine receptor (Homo sapiens, UniProt P21917); test: Binding affinity at human dopamine receptor D4
T1 sequence (P21917 whole entry): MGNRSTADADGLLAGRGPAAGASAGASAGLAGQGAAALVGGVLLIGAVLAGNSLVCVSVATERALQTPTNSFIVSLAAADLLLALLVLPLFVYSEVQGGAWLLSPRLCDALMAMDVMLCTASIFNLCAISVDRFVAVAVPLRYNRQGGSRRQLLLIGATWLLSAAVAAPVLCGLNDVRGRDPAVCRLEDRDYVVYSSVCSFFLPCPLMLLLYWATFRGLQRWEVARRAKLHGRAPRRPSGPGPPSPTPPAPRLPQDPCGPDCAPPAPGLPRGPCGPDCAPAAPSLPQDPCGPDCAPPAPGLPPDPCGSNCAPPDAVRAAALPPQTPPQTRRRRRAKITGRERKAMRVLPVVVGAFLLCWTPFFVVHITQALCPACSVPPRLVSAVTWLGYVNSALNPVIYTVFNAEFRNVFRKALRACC
In short: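 Membranes from CHO cells expressing cloned human D4 receptor, prepared in HEPES buffer with protease inhibitors. Compounds tested at 0.1 nM–10 µM in duplicate with 0.1 nM [3H]YM-09151-2 and 40 µg protein, in 50 mM Tris pH 7.4 with 120 mM NaCl. Incubated 2 h at room temperature, then filtered and counted by scintillation. Nonspecific binding defined with 10 µM spiperone. Ki from IC50 by Cheng-Prusoff. 2–3 independent experiments.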

[1] = Binding affinity at human dopamine receptor D2

Chain of D(3) dopamine receptor (P35462 whole entry): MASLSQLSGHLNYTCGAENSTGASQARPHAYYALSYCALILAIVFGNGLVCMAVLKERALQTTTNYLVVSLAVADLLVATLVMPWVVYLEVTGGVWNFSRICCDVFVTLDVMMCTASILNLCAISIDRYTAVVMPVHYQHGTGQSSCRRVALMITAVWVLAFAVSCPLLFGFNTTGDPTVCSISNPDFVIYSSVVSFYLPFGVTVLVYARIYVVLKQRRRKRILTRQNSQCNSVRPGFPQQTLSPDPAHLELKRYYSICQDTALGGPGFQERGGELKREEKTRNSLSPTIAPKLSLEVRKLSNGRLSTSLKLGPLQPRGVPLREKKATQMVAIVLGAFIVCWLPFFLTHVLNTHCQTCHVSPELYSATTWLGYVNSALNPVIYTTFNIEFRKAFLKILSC
Chain of D(2) dopamine receptor (P14416 whole entry): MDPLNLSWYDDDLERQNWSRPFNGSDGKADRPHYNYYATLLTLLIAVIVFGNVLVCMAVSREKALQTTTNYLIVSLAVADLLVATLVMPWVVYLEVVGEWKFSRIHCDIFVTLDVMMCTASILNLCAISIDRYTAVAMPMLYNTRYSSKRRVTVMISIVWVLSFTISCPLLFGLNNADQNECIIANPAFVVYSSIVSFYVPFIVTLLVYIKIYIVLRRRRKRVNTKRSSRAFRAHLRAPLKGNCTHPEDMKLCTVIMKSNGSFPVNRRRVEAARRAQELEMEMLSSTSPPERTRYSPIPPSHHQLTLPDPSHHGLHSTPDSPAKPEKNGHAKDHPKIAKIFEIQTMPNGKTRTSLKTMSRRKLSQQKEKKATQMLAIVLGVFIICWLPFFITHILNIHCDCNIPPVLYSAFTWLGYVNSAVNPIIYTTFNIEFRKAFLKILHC

Row | SMILES | Ki (D(3) dopamine receptor) [nM] | Ki (D(2) dopamine receptor) [nM] | Ki (D(4) dopamine receptor) [nM] | Ki [1] [nM]
1 | Clc1cccc(C(OC2CC3CCC(C2)N3CCCc2ccccc2)c2ccccc2)c1 (stereo not given) | 72.7 | 59 | 222 | 
2 | CCN(CC)CCOCCOC1(c2ccccc2)CCCC1 | 6100 |  |  | 
3 | O=C(NCCCN1CCN(c2cccc(Cl)c2Cl)CC1)c1cccc2c1Cc1ccccc1-2 | 170 | 1680 | 326 | 
4 | O=C(NCCCN1CCN(c2ccccc2)CC1)c1ccc2c(c1)Cc1ccccc1-2 | 1460 | 825 | 679 | 
5 | C[C@@H]1CN(CCCN(c2ccccc2)c2ccccc2)C[C@H](C)N1CCCc1ccccc1 | > 5000 |  |  | 
6 | Fc1ccc(C(OC2CC3CCC(C2)N3Cc2cc3ccccc3[nH]2)c2ccc(F)cc2)cc1 (stereo not given) | 53.2 | 218 | 172 | 
7 | OC1CCc2c(c3ccccc3n2CCCN2CCN(c3ccccc3)CC2)C1 (stereo not given) | 4010 | 180 | > 4000 | 
8 | C[C@@H]1CN(CCCn2c3ccccc3c3ccccc32)C[C@H](C)N1C | > 8000 |  |  | 
9 | O=C(NCCCN1CCN(c2ccccc2)CC1)c1cccc2c1Cc1ccccc1-2 | 430 | 473 | 791 | 
10 | O=C(NCCCCN1CCN(c2cccc(Cl)c2Cl)CC1)c1ccc2c(c1)-c1ccccc1C2 | 1.4 | 217 | > 5000 | 
11 | Fc1ccc(C(OCCOC2CC3CCC(C2)N3)c2ccc(F)cc2)cc1 (stereo not given) | 2520 | 1120 | > 4000 | 
12 | Clc1ccccc1N1CCN(CCCn2c3ccccc3c3ccccc32)CC1 | > 4000 |  |  | 
13 | C[C@@H]1CN(CCCn2c3ccccc3c3ccccc32)C[C@H](C)N1CCCc1ccccc1 | > 4000 |  |  | 
14 | Fc1ccc(C(OC2CC3CCC(C2)N3Cc2cccc3ccccc23)c2ccc(F)cc2)cc1 (stereo not given) | 112 | 379 | 120 | 
15 | Fc1ccc(C(OC2CC3CCC(C2)N3Cc2ccccc2)c2ccc(F)cc2)cc1 (stereo not given) | 63.3 | 132 | 640 | 
16 | Fc1ccc(C(O[C@H]2C[C@H]3CC[C@@H](C2)N3CCCCc2ccccc2)c2ccc(F)cc2)cc1 | 13.8 | 81.3 | 68.1 | 
17 | Fc1ccc(C(OC2CC3CCC(C2)N3Cc2ccc(Cl)c(Cl)c2)c2ccc(F)cc2)cc1 (stereo not given) | 277 | 625 | 349 | 
18 | O=C(NCCCCN1CCN(c2cccc(Cl)c2Cl)CC1)c1cccc2c1-c1ccccc1C2=O | 1.4 | 89 | 1850 | 
19 | O=C(NCCCN1CCN(c2ccccc2)CC1)C1c2ccccc2-c2ccccc21 | 340 | 606 | 2170 | 
20 | O=C1c2ccccc2C(=O)N1CCCCCN1CCN(c2cccc(Cl)c2Cl)CC1 | 7.8 | 11 | 105 | 

Row | SMILES | Ki (D(3) dopamine receptor) [nM] | Ki (D(2) dopamine receptor) [nM] | Ki (D(4) dopamine receptor) [nM] | Ki [1] [nM]
21 | O=C(NCCCCN1CCN(c2cccc(Cl)c2Cl)CC1)C1c2ccccc2-c2ccccc21 | 19 | 10 | 391 | 
22 | CN1[C@@H]2CC[C@H]1C[C@@H](OC(c1ccc(Cl)cc1)c1ccc(Cl)cc1)C2 | 220 |  |  | 
23 | O=C(NCCCN1CCN(c2cccc(Cl)c2Cl)CC1)c1cccc2c1-c1ccccc1C2=O | 36 | 512 | 3990 | 
24 | CN1C2CCC1CC(OC(c1ccccc1)c1ccc(Cl)cc1)C2 (stereo not given) | 5380 | 1740 | 1000 | 
25 | C[C@@H]1CN(CCCn2c3ccc(Br)cc3c3cc(Br)cc(Br)c32)C[C@@H](C)N1 | > 8000 |  |  | 
26 | C[C@@H]1CN(CCCn2c3ccccc3c3cc(N)ccc32)C[C@H](C)N1 | > 8000 |  |  | 
27 | CN1C2CCC1CC(OC1c3ccccc3Cc3ccccc31)C2 (stereo not given) | 193 | 672 | 541 | 
28 | O=C(NCCCN1CCN(c2ccccc2)CC1)c1cccc2c1-c1ccccc1C2=O | 430 | 777 | 1380 | 
29 | O=C(NCC1c2ccccc2-c2ccccc21)C1CCNCC1 | > 8000 |  |  | 
30 | C[C@@H]1CN(CCCN(c2ccccc2)c2ccccc2)C[C@H](C)N1 | > 8000 |  |  | 
31 | Fc1ccc(C(OCCN2C3CCC2CC(OC(c2ccc(F)cc2)c2ccc(F)cc2)C3)c2ccc(F)cc2)cc1 (stereo not given) | 214 | 927 | 868 | 
32 | c1ccc(N2CCN(CCCn3c4ccccc4c4ccccc43)CC2)cc1 | 2420 |  |  | 
33 | C=CCN1C2CCC1CC(OC(c1ccc(F)cc1)c1ccc(F)cc1)C2 (stereo not given) | 130 |  |  | 
34 | O=C(NCCCCN1CCN(c2cccc(Cl)c2Cl)CC1)c1ccc2c(c1)-c1ccccc1-2 |  |  | > 5000 | […]
35 | O=C(NCCCN1CCN(c2cccc(Cl)c2Cl)CC1)c1ccc2c(c1)Cc1ccccc1-2 | 110 | 2570 | 350 | 
36 | O=C(NCCCCCN1CCN(c2cccc(Cl)c2Cl)CC1)c1cccc2c1-c1ccccc1C2=O | 28 | 5 | 530 | 
37 | O=C(NCCCN1CCN(c2cccc(Cl)c2Cl)CC1)C1c2ccccc2-c2ccccc21 | 24 | 414 | 1140 | 
38 | O=C1c2ccccc2C(=O)N1CCCCN1CCN(c2cccc(Cl)c2Cl)CC1 | 4.1 | 120 | 368 | 
39 | CN1C2CCC1CC(OC(c1ccc(F)cc1)c1ccc(F)cc1)C2 (stereo not given) [DIFLUOROBENZTROPINE] | 145 |  |  | 
